ChEMBL document CHEMBL4513216, “Probing the Open Global Health Chemical Diversity Library for Multistage-Active Starting Points for Next-Generation Antimalarials” (ACS Infect Dis, 2020)

Assay: Toxicity liver stage against HepG2, at 10uM
Format: cell-based
Parameters: test concentration 10 uM, cell line HepG2-A16-CD81EGFP
Settings: human, HepG2-A16-CD81EGFP cells; read-out: INHIBITION
Method in brief: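 Uninfected HepG2-A16-CD81EGFP cells, 3 × 10^3 per well, 1536-well, plated on prespotted compound at 10 μM final, parasite-free screening media added to match infected plates; puromycin 10 μM positive, DMSO 0.5% negative; run in parallel with 48 h PbLuc assay at 37 °C, 5% CO2; viability by CellTiter-Glo luminescence, normalized to controls.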
Molecule `CC(C)NC(=O)N[C@H]1C[C@@H](c2nc(-c3ccc(F)cc3)no2)N(C)C1` has a cytotoxicity at 10 µM of -7.97%. In the case of `COc1ccc(F)cc1S(=O)(=O)NCC(O)c1sccc1C` (configuration not stated), the cytotoxicity at 10 µM was -0.269%. Molecule `COc1ccc(C(=O)NCCN2CCC(c3cccs3)CC2)cc1OC` has a cytotoxicity at 10 µM of -0.493%. With `CSCCC(C)(O)CNS(=O)(=O)Cc1cccc(C)c1` (configuration not stated) the cytotoxicity at 10 µM was 1.09%. `O=c1[nH]c2cc(S(=O)(=O)N3CCC(c4ccsc4)CC3)ccc2o1` showed a cytotoxicity at 10 µM of -9.69%. `Cc1cnc(N2CCCn3c(nnc3Cn3cccn3)C2)nc1` showed a cytotoxicity at 10 µM of 6.19%. `CS(=O)(=O)N1CCC2(CC1)CN(CCn1cccn1)C(=O)CO2` gave a cytotoxicity at 10 µM of -2.79%. With `CC(=O)N1C[C@H]2C3(CCN(S(C)(=O)=O)CC3)CC[C@@]2(C(=O)N(C)C)C1` the cytotoxicity at 10 µM was -1.16%. In the case of `CN1[C@@H](C(=O)NCC2CC2)C[C@@H]2CN(c3ncccn3)C[C@@H]21`, the cytotoxicity at 10 µM was 9.85%. With `O=C(c1ccsc1)N1CCc2c(CNc3nccs3)n[nH]c2C1` the cytotoxicity at 10 µM was 10.9%. Work on `COCCc1noc(-c2ccc(=O)[nH]c2)n1` yielded a cytotoxicity at 10 µM of -3.61%. With `COc1ccc(Cl)cc1-c1nc(N)nc(N)n1` the cytotoxicity at 10 µM was 1.57%. `CCn1nccc1CNC(=O)C1CCCO1` (configuration not stated) showed a cytotoxicity at 10 µM of -2.21%. In the case of `CCn1cc(Br)c(C(=O)NCc2ccccc2)n1`, the cytotoxicity at 10 µM was 7.61%. `CC(C)Cc1noc(C2CCN(C(=O)c3cccs3)CC2)n1` gave a cytotoxicity at 10 µM of 9.81%. `CCCc1nc(NCCOC)c2c(n1)c(C)nn2CC` gave a cytotoxicity at 10 µM of 3.36%. With `Cc1cc(-c2ccnn2C)nc(C2CCCN(S(C)(=O)=O)C2)n1` (configuration not stated) the cytotoxicity at 10 µM was 3.33%. For `CC1(c2ncc(CN(CC(=O)O)Cc3ccccc3)cn2)CCCCO1` (configuration not stated), the cytotoxicity at 10 µM was -3.73%. `CN1C[C@@H](C(=O)NC2CC2)[C@@]2(COc3ccc(F)cc3C2=O)C1` gave a cytotoxicity at 10 µM of -26.5%. With `Cn1ccc(C(=O)N2CCc3[nH]nc(Nc4ccccc4)c3C2)n1` the cytotoxicity at 10 µM was 5.21%. `Cc1n[nH]c(C)c1CC(=O)N1CC[C@@](C)(O)[C@H](Oc2ccccc2)C1` gave a cytotoxicity at 10 µM of 2.85%. Molecule `Cn1ccc(C(=O)NCC2(O)CCN(c3cnccn3)C2)n1` (configuration not stated) has a cytotoxicity at 10 µM of 3.45%. In the case of `Cc1c(C(=O)NC2CCCOC2)nnn1-c1ccccc1` (configuration not stated), the cytotoxicity at 10 µM was -24.5%. Work on `Cc1cc(C2CCN(S(=O)(=O)c3cn(C)cn3)CC2)ccn1` yielded a cytotoxicity at 10 µM of -32.6%. `Cc1nc(C2CCCN2C(=O)CC2CCCC2)ncc1C(N)=O` (configuration not stated) showed a cytotoxicity at 10 µM of -21.7%. `O=C(NC1CCCc2nc(N3CCOCC3)ncc21)C1CCCCC1` (configuration not stated) showed a cytotoxicity at 10 µM of -19.9%. `Cc1ccc(-c2cc(N)c(=O)n(CC(=O)NCC3CC3)n2)s1` showed a cytotoxicity at 10 µM of 10.3%. `NCc1cnn(-c2ccccc2C(=O)NCc2ccncc2)c1` gave a cytotoxicity at 10 µM of -1.78%. With `CCc1ccc(C(NCC(N)=O)C(C)(C)C)o1` (configuration not stated) the cytotoxicity at 10 µM was -7.21%. With `CCC(c1ccc(F)cc1)N1CCn2c(CO)nnc2C1` (configuration not stated) the cytotoxicity at 10 µM was -9.15%. For `Cn1c(CO)cnc1SC1CCCN(c2ccccc2F)C1=O` (configuration not stated), the cytotoxicity at 10 µM was -4%. For `OC(CNCc1nnc2ccccn12)c1ccc2c(c1)OCCCO2` (configuration not stated), the cytotoxicity at 10 µM was 2.93%. Molecule `Cc1cc(C2CCCN(Cc3nnc(Cc4ccccc4)o3)C2)n[nH]1` (configuration not stated) has a cytotoxicity at 10 µM of -5.78%. For `NC(=O)C1CCN(C(=O)NC2CCc3cc(F)ccc32)CC1` (configuration not stated), the cytotoxicity at 10 µM was 2.52%. `CN(C)C1Cc2ccccc2N(S(=O)(=O)c2ccccc2C#N)C1` (configuration not stated) gave a cytotoxicity at 10 µM of 0.71%. In the case of `NC(=O)C1CCN(C(=O)NCc2ccc3c(c2)OCCO3)CC1`, the cytotoxicity at 10 µM was -8.14%. For `Cc1nn(C)c(N2CCCN(C)CC2)c1CNC(=O)CCC(C)C`, the cytotoxicity at 10 µM was -1.08%. For `Cc1nn(CC(C)C)c(C)c1CC(=O)N1CCCC(NS(C)(=O)=O)C1` (configuration not stated), the cytotoxicity at 10 µM was 6.29%. `Cc1csc(C2CCCCN2C(=O)COCc2nc(C)no2)n1` (configuration not stated) gave a cytotoxicity at 10 µM of 1.09%. With `CNS(=O)(=O)CC(=O)N(Cc1c(F)cccc1Cl)C1CC1` the cytotoxicity at 10 µM was 4.71%. `CSc1ccsc1C(=O)NS(=O)(=O)c1cccc(C#N)c1` gave a cytotoxicity at 10 µM of 7.49%. Molecule `OCCN1CCN(CC(O)c2ccc(C(F)(F)F)cc2)CC1` (configuration not stated) has a cytotoxicity at 10 µM of -10%. In the case of `CCS(=O)(=O)CCNC(=O)NC(C)c1ccc(C)s1` (configuration not stated), the cytotoxicity at 10 µM was -8.64%. Work on `CC(C)n1nc2c(cc1=O)CN(CC(=O)N(C)c1nccs1)CC2` yielded a cytotoxicity at 10 µM of -9.94%. With `CC(C)(C)OC(=O)NC1(c2noc(-c3ccoc3)n2)CCC1` the cytotoxicity at 10 µM was 3.12%. Work on `CCc1nc(C2CCCN2CCc2cccs2)no1` (configuration not stated) yielded a cytotoxicity at 10 µM of -108%. In the case of `Cc1cc(C)n(CC2CCCN2C(=O)Cc2csc(C)n2)n1` (configuration not stated), the cytotoxicity at 10 µM was 9.3%. For `O=c1[nH]c(N2CC(O)C2)nc2c1cnn2-c1ccccc1`, the cytotoxicity at 10 µM was 1.92%. For `CC(C)NC(=O)C1CN(C(=O)Nc2cccc(F)c2)CC12CCOCC2` (configuration not stated), the cytotoxicity at 10 µM was -85.8%. Work on `C[C@@H]1CN(C(=O)NC2CC2)C[C@]12CCN(c1ccsc1)C2=O` yielded a cytotoxicity at 10 µM of 0.77%. Molecule `CCN1CC2(CCC1=O)CCN(Cc1nncn1C)CC2` has a cytotoxicity at 10 µM of 4.46%. For `CCNc1ncc(C(=O)N[C@H](C(N)=O)c2ccccc2)cn1`, the cytotoxicity at 10 µM was 10.6%. `CCOCc1nc2c(c(N(C)Cc3ccsc3)n1)CCNCC2` showed a cytotoxicity at 10 µM of 11.1%. Work on `COCCN(Cc1sccc1C)Cc1nccn1CCOC` yielded a cytotoxicity at 10 µM of 2.33%. Molecule `O=C(NCCOCCO)[C@@]12CNC[C@@H]1CN(C1CCCC1)C2` has a cytotoxicity at 10 µM of -16.4%. Molecule `Cc1cn(CC(=O)Nc2cc(C(C)(C)C)nn2C)cn1` has a cytotoxicity at 10 µM of 0.79%. Work on `Cc1ccccc1C(C(=O)NCCSC(C)C)N(C)C` (configuration not stated) yielded a cytotoxicity at 10 µM of 9.38%. For `CN1CCC(N(Cc2ccncc2)C(=O)COCC2CCCCO2)CC1` (configuration not stated), the cytotoxicity at 10 µM was -150%. In the case of `COc1ccc(OC)c2c(C)cc(N(C)Cc3cc(C)on3)nc12`, the cytotoxicity at 10 µM was 1.42%. With `CC(=O)c1ccc(CN2C[C@@H](CN3CCC(O)CC3)[C@@H](CO)C2)cc1` the cytotoxicity at 10 µM was 9.99%. `O=C(c1ncccc1O)N1CCN(Cc2ccco2)C(CCO)C1` (configuration not stated) gave a cytotoxicity at 10 µM of 3.89%. For `O=C(N[C@@H]1CCNC[C@H]1O)c1ccccc1OC(F)(F)C(F)F`, the cytotoxicity at 10 µM was -3.28%. Work on `COc1cccc(CNc2nc(O)cc(C3CC(=O)N(C)C3)n2)c1` (configuration not stated) yielded a cytotoxicity at 10 µM of -2.24%. With `CCn1cc(C(=O)N2CCCC(c3[nH]ncc3S(C)(=O)=O)C2)cn1` (configuration not stated) the cytotoxicity at 10 µM was 8.42%. `O=C(NCc1ccco1)N1CCN(Cc2ccc3c(c2)CCO3)CC1` showed a cytotoxicity at 10 µM of -2.83%. With `CN(C)C(=O)CS(=O)(=O)Cc1cc(Cl)c2c(c1)OCCO2` the cytotoxicity at 10 µM was 1.38%. `NC(=O)C1CCN(C(=O)NCc2csc(Br)c2)CC1` showed a cytotoxicity at 10 µM of -18%. For `O=C(c1cccc2cccnc12)N1CCCC(n2ccnc2)C1` (configuration not stated), the cytotoxicity at 10 µM was -5.75%. Work on `CCCc1nc(CN2CCCC2Cn2cncn2)no1` (configuration not stated) yielded a cytotoxicity at 10 µM of -2%. In the case of `COCCCNC(=O)N1CCC(CNC(=O)c2cnn(C)c2)CC1`, the cytotoxicity at 10 µM was -1.3%. `Cc1ccc(N2CCCC(NCc3ccc(C)s3)C2)nn1` (configuration not stated) gave a cytotoxicity at 10 µM of -2.51%. `COc1cc(C)nc(N2CCN(C(=O)CCn3cc(C)cn3)CC2)n1` gave a cytotoxicity at 10 µM of -3.56%. For `COc1c(C)cnc(CN2CCOC(Cn3nc(C)nc3C)C2)c1C` (configuration not stated), the cytotoxicity at 10 µM was -13.1%. In the case of `Cn1nc2c(cc1=O)CN(Cc1nnc(-c3ccc(F)cc3)o1)CC2`, the cytotoxicity at 10 µM was -9.47%. `CCc1onc(C)c1C(=O)N1CCN(c2ncc3c(n2)CCOC3)CC1` showed a cytotoxicity at 10 µM of 0.0912%. For `Cn1nc(CNC(=O)CC#N)c2c1CN(CC1CC1)CC2`, the cytotoxicity at 10 µM was 7.4%. `CN(Cc1cccnc1)CC1CC12CCN(c1nncs1)CC2` (configuration not stated) gave a cytotoxicity at 10 µM of 9.28%. For `OCCN1CCOC2(CCCN(c3ncc(F)cn3)C2)C1` (configuration not stated), the cytotoxicity at 10 µM was 5.98%. For `CN(C)CCN1CCO[C@H]2CN(Cc3ccccn3)C[C@H]21`, the cytotoxicity at 10 µM was -1.91%. In the case of `c1cnc2c(c1)cc([C@H]1CCCO1)n2CCN1CCCC1`, the cytotoxicity at 10 µM was 0.975%. `Cn1ccnc1CN1CCO[C@H]2C(CNC(=O)c3ccco3)CC[C@@H]21` (some centres not stated) gave a cytotoxicity at 10 µM of 3.62%. `CCCC12CN3CC(CCC)(CN(C1)C3c1[nH]c(=O)[nH]c(=O)c1C)C2=O` (configuration not stated) showed a cytotoxicity at 10 µM of 4.17%.
